Rows were chosen to be rich in hits. Some 2.5% of all compounds tested hit in one or more screens of this group.
SIAE primary = human SIAE inhibition, primary screen; SIAE FP-Rh probe binding, fluorescence polarization; Q9HAT2; 370,000 compounds, 0.69% hits; AID 1053197; inhibition, % at 9.66 µM;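 active = inhibition above a cutoff: mean of compounds within the control limits plus 3 SD of those, cut at about 17% in these data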
HTRA1 inh = blocks human HTRA1 serine peptidase; Q92743; recombinant HTRA1, FP-rhodamine activity-based probe, fluorescence polarization; inhibition, % at 5.96 µM; 340,000 compounds, 0.5% hits; in the data active = inhibition above about 36%
mABHD4 FP = inhibits mouse alpha/beta hydrolase domain 4. Q8VD66. purified mABHD4, FP-Rh probe fluorescence polarization. inhibition, % at 8.92 µM. 370,000 compounds, 0.54% hits. AID 720543;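 active = inhibition exceeding the mean over every tested compound plus 3 SD, cut at about 30% in these data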
Target sequence (Q8VD66 whole entry, looked up, the tested form may be a part): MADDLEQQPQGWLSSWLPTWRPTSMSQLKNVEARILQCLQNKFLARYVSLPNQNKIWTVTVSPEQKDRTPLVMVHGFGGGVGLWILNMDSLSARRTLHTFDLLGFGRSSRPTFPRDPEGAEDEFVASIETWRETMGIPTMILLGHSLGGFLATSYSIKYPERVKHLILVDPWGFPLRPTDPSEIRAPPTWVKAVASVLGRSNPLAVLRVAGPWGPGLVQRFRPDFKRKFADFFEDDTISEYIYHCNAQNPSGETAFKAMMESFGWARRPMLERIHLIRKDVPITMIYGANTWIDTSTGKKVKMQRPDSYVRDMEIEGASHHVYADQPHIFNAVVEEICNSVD
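System: mouse ABHD4 enzyme, wild type / Medium: HEPES pH 7.0, NaCl, Pluronic buffer / Reagent: FP-Rh activity-based fluorescent probe / Control set: S159A mutant high control, sample median low control / Detection: fluorescence polarization with parallel and perpendicular emission, 525/598 nm / Schedule: 45 min + 60 min at 25 °C / Compound dosing: 8.92 µM, single dose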
TCR-CD3 inh = human TCR-CD3 binding inhibition; TAMRA-labeled TCR probe fluorescence, biochemical; inhibition, % at 9.4 µM; 360,000 compounds, 0.37% hits; AID 651800; in the data active = inhibition above about 19%;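 note: recombinant mutant TCR 2C K166C tagged with TAMRA read by polarization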
PRMT1 inh = inhibitors of human PRMT1; Q99873; recombinant PRMT1, activity-based probe fluorescence polarization; inhibition, % at 2.79 µM; 370,000 compounds, 1.3% hits;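 active = inhibition above about 21% made by adding two undisclosed values, limit read from the data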
PRMT1 inh conf = PRMT1 (human) inhibition, FP confirmation; shares compounds with PRMT1 inh; inhibition, % at 2.79 µM; 3,300 compounds, 42% hits; recombinant His-PRMT1, activity-based probe fluorescence polarization;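 active = mean inhibition across replicates above the hit cutoff derived for the earlier primary screen, cut at about 22% in these data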
Numbers stand for hits; . = inactive; / = no result given.

SMILES	SIAE primary	HTRA1 inh	mABHD4 FP	TCR-CD3 inh	PRMT1 inh	PRMT1 inh conf
O=C(N/N=C/C=C/c1ccco1)c1cccnc1	.	.	.	.	39.4	.
Cn1cccc1C(=O)N1CCN(S(=O)(=O)c2cccs2)CC1	.	/	.	/	.	/
CCN1C(=O)N[C@@H](c2ccco2)C(C(=O)OC)=C1C	.	.	.	.	.	/
O=C(COC(=O)c1ccc(O)cc1O)Nc1nnc(-c2ccccc2)o1	.	.	.	.	.	/
O=[N+]([O-])c1cccc(SSc2cccc([N+](=O)[O-])c2)c1	.	.	.	.	83	95
COc1ccccc1NS(=O)(=O)c1cc(NC(=O)c2sccc2C)ccc1N1CCCC1	.	.	.	.	66	84
CCC/C=C1/CCCOC(C(=O)NCc2ccccn2)(C(F)(F)F)C1 (stereo unspecified)	.	.	.	.	.	/
O=C(NC1CCCCC1)c1ccc2ccccc2c1O	.	.	.	.	.	/
O=C(/C=C/NNC(=O)c1ccccc1)c1ccc(Br)cc1	.	.	.	.	.	/
CCc1nnc2n1N=C(c1ccc(Cl)cc1)CS2	.	.	.	.	.	/
COc1cc2c(cc1NC(=O)CSc1nnc(COc3ccccc3)n1Cc1ccco1)oc1ccccc12	.	/	.	/	.	/
COc1ccccc1NS(=O)(=O)c1cc(NC(=S)NCCN2CCOCC2)ccc1N1CCOCC1	.	.	.	.	36	57
Cc1ccc(SC(CC(=O)c2ccc(F)cc2)C(=O)O)cc1 (stereo unspecified)	.	.	.	.	82	79
COc1cccc(COC(=O)CSCC(=O)Nc2ccc(C)cc2)c1OC	.	.	.	.	.	/
CCOc1ccc(N2C(=O)C3Sc4[nH]c(=O)sc4C(/C=C/c4ccccc4)C3C2=O)cc1 (stereo unspecified)	.	.	.	.	27	.
Cc1cccc2c1CC(C)(C)N/C2=C\C(N)=O	.	.	.	.	45	45
Cc1ccc(NC(=O)C2CC(=O)N(c3ccccc3Cl)C2)cc1S(=O)(=O)N1CCOCC1 (stereo unspecified)	.	.	.	.	.	/
CCOc1ccc(N2C(=O)CC(NCCc3ccncc3)C2=O)cc1 (stereo unspecified)	.	.	.	.	58	.
COc1ccc(CCNC(=O)CC2SC(=NCCc3ccccc3)NC2=O)cc1 (stereo unspecified)	.	.	.	.	26.1	.
O=C(O)c1cccc(-n2cccc2/C=N/O)c1	.	.	.	.	.	/
Cc1cc(C)c2c(=O)n(CC(=O)Nc3ccc(Cl)cc3)sc2n1	.	.	.	.	91	84
CCOC(=O)c1ccc(NC(=O)c2c(NC(=O)CCC(=O)O)sc3c2CCCCC3)cc1	.	/	.	.	44	.
CC(=O)Nc1nc(-c2ccc3c(c2)CC(C)N3C(=O)C2CC2)c(C)s1 (stereo unspecified)	.	.	.	.	.	/
O=C(CSc1ccc(-c2ccco2)nn1)c1ccccc1	.	.	.	.	28.2	.
CC1CCCN(C(=O)c2nn(C)c3c2CSc2ccccc2-3)C1 (stereo unspecified)	.	.	.	.	31	37
SMILES	SIAE primary	HTRA1 inh	mABHD4 FP	TCR-CD3 inh	PRMT1 inh	PRMT1 inh conf
CCCC/C=C1/[C@H](c2ccc(Cl)cc2)N(Cc2ccc3c(c2)OCO3)C2=N[C@H](c3ccccc3)CC(=O)N21	.	/	.	/	.	/
O=C(O)c1ccc(-n2cccc2/C=C2/NC(=O)N(c3cccc(Cl)c3)C2=O)cc1	.	.	.	.	29	.
Cc1ccc(N2C(=O)C3C4C=CC(CNC(=S)N5CCN(c6cccc(C)c6)C(C)C5)(O4)C3C2=O)cc1 (stereo unspecified)	.	.	.	.	36.9	31.9
CC(C(=O)OCC(=O)c1ccc([N+](=O)[O-])cc1)N1C(=O)C2C3C=CC(C3)C2C1=O (stereo unspecified)	.	.	.	.	28	.
Cc1ccc([N+](=O)[O-])cc1NC(=O)Nc1cccc(F)c1	.	.	.	.	.	/
Cc1ccc(N2CSC3=C(C#N)C(c4cccs4)CC(=O)N3C2)cc1 (stereo unspecified)	.	.	.	.	52.1	34.2
CN1/C(=C\C(=O)c2cccnc2)Sc2ccccc21	.	.	.	.	31	.
Cc1cc(Br)cn2c(Cc3ccccc3)c(-c3ccco3)nc12	.	/	.	.	35	.
NC(=O)c1ccc(SCC(=O)OCC(=O)NCc2cccs2)c([N+](=O)[O-])c1	.	.	.	.	45	.
O=C(NN=Cc1ccccc1C(=O)O)C(=O)NN=Cc1ccccc1C(=O)O	.	.	.	.	103.9	.
COc1cccc(/C=N/NC(=O)c2ccc3nc[nH]c3c2)c1O	.	.	.	.	.	/
CSCC[C@H](NC(=O)c1ccc(OCC2CCCO2)cc1)c1nc2ccccc2[nH]1 (stereo partly specified)	.	.	.	.	.	/
CCOC(=O)[C@]12CCCCC/C=C\1N(CCc1ccc(Cl)cc1)C(=O)[C@H]2CC(=O)NCCCCc1ccccc1	.	/	.	/	.	/
Cc1cc(C)c(N2C(=O)CC(Sc3ccccc3N)C2=O)c(C)c1 (stereo unspecified)	.	.	.	.	34	.
COc1cc(CCC(=O)Nc2ccc(S(=O)(=O)NC3=NCCCCC3)cc2)cc(OC)c1OC	.	.	.	.	.	/
COc1ccccc1OCc1ccc(C(=O)NC(C)(C)C)o1	.	.	.	.	.	/
O=C(NCCO)C(O)C(O)C(=O)NCCO (stereo unspecified)	.	.	.	.	.	/
O=C(Cn1sc2ccccc2c1=O)Nc1ccc(F)cc1	.	.	.	.	91	91
CC(C)(C)c1csc(NC(=O)Cn2cnc3ccccc3c2=O)n1	.	.	.	.	29	.
O=C1CC(N2CCC(c3nc4ccccc4[nH]3)CC2)C(=O)N1c1ccccc1F (stereo unspecified)	.	.	.	.	32.2	.
Cc1ccc(C(=O)N/N=C/c2cn(Cc3ccccc3)c3ccccc23)cn1	.	.	.	.	.	/
COC(=O)C1CN(C2CC2)CCS(=O)(=O)N1Cc1cn(Cc2ccc(C)cc2)nn1 (stereo unspecified)	.	/	.	/	.	/
NC(=O)NC(=O)CC1S/C(=N/N=C2\CSC(=O)N2)NC1=O (stereo unspecified)	.	.	.	.	45	33
CN=C1SC(CC(=O)NCCc2ccc(OC)c(OC)c2)C(=O)N1C (stereo unspecified)	.	.	.	.	.	/
NC(=O)c1c(NC(=O)c2ccc(N3C(=O)CCC3=O)cc2)sc2c1CCCC2	.	.	.	.	.	/
Cc1cc(C)cc(Nc2cc(=O)n(C3CCCCC3)c(=O)[nH]2)c1	.	.	.	.	.	/
